Experimental data from ChEMBL document CHEMBL4619772 (J Med Chem, 2020).

Experiments:
A549 [1] = assay: Inhibition of pseudotyped HIV/EBOV GP infected in human A549 cells assessed as reduction in virus entry at 12.5 uM measured after 48 hrs by luciferase reporter gene assay relative to control; assay type: cell-based; conditions: Ebolavirus
Method in brief: (§1)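 Low-passage A549 cells are infected with HIV-based pseudovirions carrying EBOV or MARV GP and a luciferase reporter, with or without compound at 12.5 μM. […] Toremifene is the positive control.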

A549 [2] = assay: Inhibition of pseudotyped HIV/MARV GP infected in human A549 cells assessed as reduction in virus entry at 12.5 uM measured after 48 hrs by luciferase reporter gene assay relative to control; assay type: cell-based; conditions: Marburgvirus; method in brief: as §1
[3] = Inhibition of pseudotyped HIV/EBOV GP infected in human A549 cells assessed as reduction in virus entry measured after 48 hrs by luciferase reporter gene assay; assay type: cell-based, Ebolavirus; conditions: Orthoebolavirus, A549, 48 h
[4] = Inhibition of pseudotyped HIV/MARV GP infected in human A549 cells assessed as reduction in virus entry measured after 48 hrs by luciferase reporter gene assay; assay type: cell-based, Marburgvirus; conditions: Orthomarburgvirus, A549, 48 h
[5] = Selectivity index, ratio of CC50 for human A549 cells to EC50 for HIV/EBOV-GP infected in human A549 cells; assay type: toxicity, cell-based; conditions: read-out: Ratio CC50/EC50
Method in brief: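 Ratio CC50/EC50. CC50 is A549 cytotoxicity by CellTiter 96 aqueous nonradioactive cell proliferation assay.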

Marburgvirus = assay: Antiviral activity against Marburg virus Lake Victoria, 2005 Angola infected in human HeLa cells pretreated for 1 hr followed by virus infection measured after 24 hrs by Hoechst staining-based immunofluorescence assay; assay type: functional, organism-based, Lake Victoria marburgvirus; conditions: Orthomarburgvirus, Angola2005, HeLa
[6] = Selectivity index, ratio of CC50 for human HeLa cells to EC50 for Ebola virus 1976 Mayinga in human HeLa cells; assay type: toxicity, cell-based; conditions: read-out: Ratio CC50/EC50
[7] = Metabolic stability in human pooled plasma assessed as parent compound remaining at 20 uM after 60 mins by HPLC analysis; assay type: ADME, cell-free; conditions: read-out: Stability
Method in brief: (§2)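 Stability is reported as % of compound remaining after 60 min incubation in plasma or liver microsomes, relative to t0.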

[8] = Metabolic stability in Sprague-Dawley rat pooled plasma assessed as parent compound remaining at 20 uM after 60 mins by HPLC analysis; assay type: ADME, cell-free; conditions: read-out: Stability; method in brief: as §2
[9] = Metabolic stability in human liver microsomes assessed as parent compound remaining after 60 mins in presence of NADPH by HPLC analysis; assay type: ADME, Microsome; conditions: read-out: Stability; method in brief: as §2
[10] = Metabolic stability in Fischer F344 rat liver microsomes assessed as parent compound remaining after 60 mins in presence of NADPH by HPLC analysis; assay type: ADME, Microsome; conditions: read-out: Stability; method in brief: as §2
Cytochrome P450 3A4 = Cytochrome P450 3A4 (Homo sapiens, UniProt P08684); assay: Inhibition of recombinant human CYP3A4 expressed in baculovirus infected insect cell microsomes using vivid DBOMF as substrate preincubated for 10 mins followed by substrate addition and measured after 25 mins in presence of […] by fluorescence assay; assay type: ADME
Sequence of Cytochrome P450 3A4 (P08684 whole entry): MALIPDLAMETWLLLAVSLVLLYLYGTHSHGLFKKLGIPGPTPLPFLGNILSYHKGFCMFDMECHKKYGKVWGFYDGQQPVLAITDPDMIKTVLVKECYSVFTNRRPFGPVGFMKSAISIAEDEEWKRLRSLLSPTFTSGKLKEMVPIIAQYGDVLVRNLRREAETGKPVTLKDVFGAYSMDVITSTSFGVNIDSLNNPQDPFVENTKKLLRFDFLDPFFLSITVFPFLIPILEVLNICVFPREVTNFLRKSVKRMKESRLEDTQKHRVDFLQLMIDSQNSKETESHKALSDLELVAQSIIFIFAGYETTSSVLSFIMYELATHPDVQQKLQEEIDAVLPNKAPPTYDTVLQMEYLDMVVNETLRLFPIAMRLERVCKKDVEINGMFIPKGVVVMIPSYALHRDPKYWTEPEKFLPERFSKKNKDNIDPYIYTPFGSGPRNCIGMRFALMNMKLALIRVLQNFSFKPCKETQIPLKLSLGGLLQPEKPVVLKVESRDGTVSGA
Method in brief: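 CYP3A4 inhibition IC50 is determined with 10 μM quinidine as positive inhibitor control, from three replicates; errors are estimated <10%.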

Cytochrome P450 2C9 = Cytochrome P450 2C9 (Homo sapiens, UniProt P11712); assay: Inhibition of recombinant human CYP2C9 expressed in baculovirus infected insect cell microsomes using vivid BOMF as substrate preincubated for 10 mins followed by substrate addition and measured after 25 mins in presence of […] by fluorescence assay; assay type: ADME
Sequence of Cytochrome P450 2C9 (P11712 whole entry): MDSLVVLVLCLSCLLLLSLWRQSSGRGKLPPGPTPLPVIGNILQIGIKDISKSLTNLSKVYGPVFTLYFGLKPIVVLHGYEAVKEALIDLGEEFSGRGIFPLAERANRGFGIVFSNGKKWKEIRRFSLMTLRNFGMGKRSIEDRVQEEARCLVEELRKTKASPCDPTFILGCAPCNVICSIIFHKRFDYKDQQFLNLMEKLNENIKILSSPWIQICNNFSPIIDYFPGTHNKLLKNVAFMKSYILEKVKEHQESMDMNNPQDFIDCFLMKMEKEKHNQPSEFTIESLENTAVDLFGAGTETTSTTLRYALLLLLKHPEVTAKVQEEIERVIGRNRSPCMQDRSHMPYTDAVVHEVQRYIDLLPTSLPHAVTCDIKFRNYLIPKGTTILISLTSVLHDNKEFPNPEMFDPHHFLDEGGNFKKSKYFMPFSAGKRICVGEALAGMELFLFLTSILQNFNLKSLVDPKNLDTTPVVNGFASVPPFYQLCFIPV
Method in brief: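 CYP2C9 inhibition IC50 is determined with 30 μM sulfaphenazole as positive inhibitor control, from three replicates; errors are estimated <10%.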

Zaire ebolavirus = assay: Antiviral activity against Ebola virus 1976 Mayinga infected in human HeLa cells pretreated for 1 hr followed by virus infection measured after 24 hrs by Hoechst staining-based immunofluorescence assay; assay type: functional, organism-based

Row | Structure (SMILES) | inhibition (A549 [1]) | inhibition (A549 [2]) | EC50 [3] | EC50 [4] | selectivity ratio [5] | also measured
1 | CS(=O)(=O)c1ccc(NC(=O)c2ccc(CN3CCCCC3)cc2)cc1 | 0% | 17.4% | – | – | – | –
2 | CC(c1ccc(C(=O)N2CCc3cc(C(C)(C)C)ccc32)cc1)N1CCCCC1 (centres undefined) | 99.8% | 98.1% | 2050 nM | 3090 nM | 9 | EC50 (Marburgvirus): 3380 nM; selectivity ratio [6]: 19; remaining at 1 h, 20 µM [7]: 94%; remaining at 1 h, 20 µM [8]: 62%; remaining at 1 h [9]: 46%; remaining at 1 h [10]: 27%; IC50 (Cytochrome P450 3A4): 24000 nM; IC50 (Cytochrome P450 2C9): 7940 nM
3 | O=C(c1ccc(CN2CCCCC2)cc1)N1CCc2ccc(Cl)cc21 | 81.5% | 42.4% | 2220 nM | 2310 nM | 14 | –
4 | COC(=O)c1ccc(NC(=O)c2ccc(CN3CCCCC3)s2)cc1 | 33.8% | 27.2% | – | – | – | –
5 | COC(=O)c1ccc2c(c1)CCCN2C(=O)c1ccc(CN2CCCCC2)cc1 | 25.1% | 0% | – | – | – | –
6 | O=C(c1ccc(CN2CCCCC2)cc1)N1CCc2ccc(C(F)(F)F)cc21 | 83.7% | 59.2% | 1680 nM | 1460 nM | 38 | EC50 (Zaire ebolavirus): 3220 nM; EC50 (Marburgvirus): 8170 nM; selectivity ratio [6]: 39; remaining at 1 h, 20 µM [7]: 85%; remaining at 1 h, 20 µM [8]: 0%; remaining at 1 h [9]: 31%; remaining at 1 h [10]: 0%
7 | O=C(Nc1ccc(C(F)(F)F)c(Cl)c1)c1ccc(CN2CCCCC2)cc1 | 99.7% | 98.5% | 2340 nM | 2050 nM | 9 | –
8 | N#Cc1ccc(NC(=O)c2ccc(CN3CCCCC3)cc2)cc1 | 0% | 12.4% | – | – | – | –
9 | CC(c1ccc(C(=O)N2CC(C(C)(C)C)c3ccccc32)cc1)N1CCCCC1 (centres undefined) | 99.9% | 92.8% | 160 nM | 3180 nM | 224 | EC50 (Zaire ebolavirus): 870 nM; EC50 (Marburgvirus): 6320 nM; selectivity ratio [6]: 137; remaining at 1 h, 20 µM [7]: 88%; remaining at 1 h, 20 µM [8]: 2%; remaining at 1 h [9]: 2%; remaining at 1 h [10]: 0%
10 | O=C(c1ccc(CN2CCCCC2)cc1)N1CCc2ccc(F)cc21 | 20.1% | 13.5% | – | – | – | –
11 | O=C(NCCC1CCCCC1)c1ccc(CN2CCCCC2)cc1 | 90.9% | 27.3% | 2320 nM | 7740 nM | 25 | –
12 | CNS(=O)(=O)c1ccc(NC(=O)c2ccc(CN3CCCCC3)cc2)cc1 | 0% | 3.3% | – | – | – | –
13 | N#CC(c1ccc(NC(=O)c2ccc(CN3CCCCC3)cc2)cc1)C1CCCC1 (centres undefined) | 96.8% | 94% | 730 nM | 1630 nM | 99 | –
14 | O=C(Nc1ccc(C(F)(F)F)nc1)c1ccc(CN2CCCCC2)cc1 | 5.4% | 9.4% | – | – | – | –
15 | O=C(c1ccc(CN2CCCCC2)cc1)n1ccc2ccc(C(F)(F)F)cc21 | 0% | 0% | – | – | – | –
16 | O=C(Nc1ccc(C(F)(F)F)cc1)c1ccc(CN2CCCCC2)cc1 | 89.9% | 79.3% | 3870 nM | 5700 nM | 9 | –
17 | COC(=O)c1ccc(NC(=O)c2ccc(CN3CCOCC3)cc2)cc1 | 57.2% | 68.8% | – | – | – | –
18 | O=C(c1ccc(CN2CCCCC2)cc1)N1CC2(CC2)c2ccccc21 | 74.5% | 34.4% | – | – | – | –
19 | COC(=O)c1ccc(NC(=O)c2ccc(CN3CCN(C)CC3)cc2)cc1 | 29.4% | 30.3% | – | – | – | –
20 | CC(c1ccc(C(=O)N2CCc3ccc(C(F)(F)F)cc32)cc1)N1CCCCC1 (centres undefined) | 95.6% | 76.9% | 1560 nM | 1730 nM | 21 | –
21 | CN(C)CCOc1ccc(/C(=C(/CCCl)c2ccccc2)c2ccccc2)cc1 [TOREMIFENE] | – | – | 90 nM | – | – | EC50 (Zaire ebolavirus): 670 nM; EC50 (Marburgvirus): 3250 nM
22 | CC(c1ccc(C(=O)NCC2COC3(CCCCC3)O2)cc1)N1CCCCC1 (centres undefined) | 56% | 37.2% | – | – | – | –
